Assays:
Orexin receptor type 2 = target: T1, Orexin receptor type 2 (Homo sapiens, UniProt O43614); test: Displacement of [125I]-orexin-A from human OX2 receptor expressed in CHO cells after 30 mins by liquid scintillation counting analysis; format: cell-based
T1 sequence (O43614 whole entry): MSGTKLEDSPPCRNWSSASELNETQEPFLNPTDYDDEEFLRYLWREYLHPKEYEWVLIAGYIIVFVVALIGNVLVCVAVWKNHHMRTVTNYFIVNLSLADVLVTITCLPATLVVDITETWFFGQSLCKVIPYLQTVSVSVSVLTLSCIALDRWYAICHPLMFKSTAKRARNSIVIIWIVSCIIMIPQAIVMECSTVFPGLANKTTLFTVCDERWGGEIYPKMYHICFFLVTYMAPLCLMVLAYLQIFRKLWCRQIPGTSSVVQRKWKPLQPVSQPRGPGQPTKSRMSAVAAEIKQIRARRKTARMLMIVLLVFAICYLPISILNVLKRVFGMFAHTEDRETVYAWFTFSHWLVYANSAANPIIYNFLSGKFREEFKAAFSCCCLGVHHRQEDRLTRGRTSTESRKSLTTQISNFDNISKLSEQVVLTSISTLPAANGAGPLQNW
Summary of the method: (§1)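 CHO membranes expressing human OX1R or OX2R (5 μg protein) incubated 30 min at rt with compound and [125I]-orexin A (2 nM stock) in HEPES buffer pH 7.5 with MgCl2, CaCl2, BSA. Nonspecific binding with 10 μM orexin A. Wells washed with HEPES/525 mM NaCl and DPM counted. % inhibition from test, control and nonspecific counts; mean of three wells.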

[1] = Ratio of flux ratio in pig LLC cells expressing MDR1 to flux ratio on pig LLC-PK1 cells; format: ADME, cell-based, Sus scrofa
Summary of the method: (§2)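 LLC-PK1 and LLC-MDR1 monolayers, 5 days post-seeding, preincubated 2 h at 37 °C in HBSS/10 mM HEPES. Compound added apically or basally, 2 h at 37 °C; opposite side assayed by LC-MS. Papp = Q/t/C0/A; FR = Papp(b→a)/Papp(a→b); corrected FR = FR(LLC-MDR1)/FR(LLC-PK1).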

[2] = target: T2, Orexin/Hypocretin receptor type 1 (Homo sapiens, UniProt O43613); test: Displacement of [125I]-orexin-A from human OX1 receptor expressed in CHO cells after 30 mins by liquid scintillation counting analysis; format: cell-based; summary of the method: as §1
T2 sequence (O43613 whole entry): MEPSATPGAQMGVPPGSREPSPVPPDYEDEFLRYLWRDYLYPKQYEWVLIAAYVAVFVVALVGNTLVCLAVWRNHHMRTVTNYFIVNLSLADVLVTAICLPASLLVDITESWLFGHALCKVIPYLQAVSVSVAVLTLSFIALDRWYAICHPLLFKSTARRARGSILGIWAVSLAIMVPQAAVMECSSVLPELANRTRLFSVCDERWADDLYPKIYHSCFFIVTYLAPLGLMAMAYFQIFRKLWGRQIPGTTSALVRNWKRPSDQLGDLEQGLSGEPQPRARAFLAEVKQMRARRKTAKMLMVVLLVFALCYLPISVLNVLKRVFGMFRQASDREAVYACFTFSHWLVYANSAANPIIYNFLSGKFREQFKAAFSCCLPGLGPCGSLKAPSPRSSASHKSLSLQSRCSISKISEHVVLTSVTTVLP

[3] = Octanol-phosphate buffer partition coefficient, log D of the compound at pH 7.4 by Shake flask method; format: physicochemical
Summary of the method: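 [11C]-labelled compound (about 200 000 cpm) in n-octanol and 0.1 M PBS pH 7.4, vortexed 3 min at rt and centrifuged; weighed aliquots of each phase γ-counted, with the organic layer repartitioned until stable. log D = log(cpm/g octanol ÷ cpm/g PBS); triplicate.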

[4] = Flux ratio of permeability from apical to basolateral to basolateral to apical side in pig LLC cells expressing MDR1 after 2 hrs; format: ADME, cell-based, Sus scrofa; summary of the method: as §2
LLC-PK1 = test: Flux ratio of permeability from apical to basolateral to basolateral to apical side in pig LLC-PK1 cells after 2 hrs; format: ADME, cell-based, Sus scrofa; settings: llc-pk1, 2 h; summary of the method: as §2
Brain [5] = test: Drug uptake in rhesus monkey brain at 115.5 MBq, iv by PET analysis in presence of tariquidar; format: ADME, organism-based, Macaca mulatta; settings: in vivo
Hippocampus [6] = test: Drug uptake in rhesus monkey hippocampus at 115.5 MBq, iv after 30 seconds by PET analysis; format: ADME, organism-based, Macaca mulatta; settings: in vivo, 0.5 min
Summary of the method: (§3)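 A single rhesus monkey, thiamylal induction then 1.5% isoflurane; 90 min 3D dynamic PET after transmission scan; [11C] tracer bolus via crural vein (115.5 MBq at baseline; 87.7 MBq after tariquidar 8 mg/kg iv over 10 min, 0.25 h before). ROIs on individual MRI; decay-corrected %SUV.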

Thalamus [7] = test: Drug uptake in P-gp-knockout rat thalamus at 78.7 to 189.8 MBq, iv after 90 mins by PET analysis in presence of 10 mg/kg, po unlabeled compound; format: ADME, organism-based; parameters: dose 10 mg/kg, route oral; settings: in vivo, 1.5 h
Summary of the method: (§4)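 Male Mdr1a-knockout rats (410−500 g) under 1.5% isoflurane at 37 °C; [11C] tracer 78.7−189.8 MBq by tail vein. 90 min list-mode microPET scan with filtered back-projection; ROIs drawn on MRI template; decay-corrected %ID/mL, n = 3. Blocking: unlabeled compound 10 mg/kg po in 5% DMSO/10% cremophor in 10 mM HCl, given 1 h before tracer.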

Brain [8] = test: Ex vivo drug metabolism in P-gp-knockout rat brain assessed as retention time at 330 MBq after 30 min by HPLC chromatogram analysis; format: ADME, tissue-based; settings: 0.5 h
Summary of the method: (§5)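 Mdr1a-knockout rat (450 g) given [11C] tracer 330 MBq iv and decapitated at 30 min. Plasma deproteinised with MeCN; half-brain homogenised in 50% aqueous MeCN and deproteinised. Supernatants run on C18 radio-HPLC (MeCN/H2O/TEA 5/5/0.01, 1.5 mL/min). Parent % = parent peak area/total peak area × 100, decay corrected; n = 1.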

[9] = Drug uptake in rhesus monkey neocortex at 115.5 MBq, iv after 30 seconds by PET analysis; format: ADME, organism-based, Macaca mulatta; settings: in vivo, 0.5 min; summary of the method: as §3
[10] = Metabolic stability in P-gp-knockout rat brain assessed as unmetabolized drug level at 330 MBq after 30 min by HPLC chromatogram analysis; format: ADME, tissue-based; settings: read-out: Stability; summary of the method: as §5
[11] = Drug uptake in rhesus monkey cerebellum at 115.5 MBq, iv after 30 seconds by PET analysis; format: ADME, organism-based, Macaca mulatta; settings: in vivo, 0.5 min; summary of the method: as §3
Hippocampus [12] = test: Drug uptake in rhesus monkey hippocampus at 115.5 MBq, iv after >30 seconds by PET analysis; format: ADME, organism-based, Macaca mulatta; settings: in vivo; summary of the method: as §3
[13] = Metabolic stability in P-gp-knockout rat plasma assessed as unmetabolized drug level at 330 MBq after 30 min by HPLC chromatogram analysis; format: ADME, cell-free; settings: read-out: Stability; summary of the method: as §5
Thalamus [14] = test: Drug uptake in P-gp-knockout rat thalamus at 78.7 to 189.8 MBq, iv after 90 mins by PET analysis; format: ADME, organism-based; settings: in vivo, 1.5 h; summary of the method: as §4
[15] = Drug uptake in P-gp-knockout rat neocortex at 78.7 to 189.8 MBq, iv after 90 mins by PET analysis in presence of 10 mg/kg, po unlabeled compound; format: ADME, organism-based; parameters: dose 10 mg/kg, route oral; settings: in vivo, 1.5 h; summary of the method: as §4
[16] = Drug uptake in rhesus monkey neocortex at 115.5 MBq, iv after >30 seconds by PET analysis; format: ADME, organism-based, Macaca mulatta; settings: in vivo; summary of the method: as §3
[17] = Drug uptake in rhesus monkey cerebellum at 115.5 MBq, iv after >30 seconds by PET analysis; format: ADME, organism-based, Macaca mulatta; settings: in vivo; summary of the method: as §3
[18] = Drug uptake in P-gp-knockout rat neocortex at 78.7 to 189.8 MBq, iv after 90 mins by PET analysis; format: ADME, organism-based; settings: in vivo, 1.5 h; summary of the method: as §4
Hippocampus [19] = test: Drug uptake in P-gp-knockout rat hippocampus at 78.7 to 189.8 MBq, iv after 90 mins by PET analysis; format: ADME, organism-based; settings: in vivo, 1.5 h; summary of the method: as §4
Cerebellum = test: Drug uptake in P-gp-knockout rat cerebellum at 78.7 to 189.8 MBq, iv after 90 mins by PET analysis in presence of 10 mg/kg, po unlabeled compound; format: ADME, organism-based; parameters: dose 10 mg/kg, route oral; settings: in vivo, 1.5 h; summary of the method: as §4
Hippocampus [20] = test: Drug uptake in P-gp-knockout rat hippocampus at 78.7 to 189.8 MBq, iv after 90 mins by PET analysis in presence of 10 mg/kg, po unlabeled compound; format: ADME, organism-based; parameters: dose 10 mg/kg, route oral; settings: in vivo, 1.5 h; summary of the method: as §4
Brain [21] = test: Ex vivo drug uptake in P-gp-knockout rat brain assessed as retention time at 330 MBq after 30 min by HPLC chromatogram analysis; format: ADME, tissue-based; settings: 0.5 h; summary of the method: as §5

For `COc1ccc([C@]2(COc3cnc(C)nc3C)C[C@H]2C(=O)Nc2ccc(F)cn2)cc1F`, the Ki (Orexin receptor type 2) was 7 nM, the Ratio [1] was 1.55 and the Ki [2] was 30 nM. For the same compound, the logD [3] was 3.32, the Ratio [4] was 1.24 and the Ratio (LLC-PK1) was 0.8.
In the case of `Cc1ncc(OC[C@@]2(c3cccc(F)c3)C[C@H]2C(=O)Nc2ccc(F)cn2)c(CO[11CH3])n1`, the Drug uptake (Brain [5]) is reported as “Active”, the Drug uptake (Hippocampus [6]) is reported as “Active” and the logD [3] is reported as 2.97. For the same compound, the Drug uptake (Thalamus [7]) was “Active”, the Retention_time (Brain [8]) was 2 min and the Drug uptake [9] was “Active”. The remaining at 0.5 h [10] was 54%, the Drug uptake [11] was “Active” and the Drug uptake (Hippocampus [12]) was “Not Active”. For the same compound, the remaining at 0.5 h [13] was 12%, the Drug uptake (Thalamus [14]) was “Active” and the Drug uptake [15] was “Not Active”. For the same compound, the Drug uptake [16] was “Not Active”, the Drug uptake [17] was “Not Active” and the Drug uptake [18] was “Active”. For the same compound, the Drug uptake (Hippocampus [19]) was “Active”, the Drug uptake (Cerebellum) was “Not Active” and the Drug uptake (Hippocampus [20]) was “Not Active”. For the same compound, the Retention_time (Brain [21]) was 5.2 min.

— ChEMBL document CHEMBL2424641, “Synthesis and evaluation of novel radioligands for positron emission tomography imaging of the orexin-2 receptor” (J Med Chem, 2013)
